Assays:
MS2 coat protein [1] = test: apparent Kd, MS2 coat protein; higher = weaker binding; RNA-MaP array
Outline: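 Designed RNAs were transcribed in place on an Illumina sequencing chip from sequenced DNA templates. At room temperature and with or without input ligand, they were incubated with fluorescently labeled MS2 coat protein from 1.5 nM to 3 μM, for 0.8–1.5 h at the lowest and 10–20 min at the highest concentrations. Apparent Kd is the median of the binding-curve fits made per cluster, with designs measured on fewer than 10 clusters excluded.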

MS2 coat protein [2] = test: apparent Kd, MS2 coat protein; higher = weaker binding; RNA-MaP array; FMN 200 µM where present
Outline: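 Stalled E. coli RNA polymerase produced the designs on Illumina sequencing-chip clusters. SNAP-549-labelled MS2 coat protein was added from 0.7 or 1.5 nM, doubling to 3 µM, without and then with constant ligand, in 100 mM Tris-HCl pH 7.5, 80 mM KCl, 4 mM MgCl2, BSA, DTT, yeast tRNA and Tween-20. The apparent Kd is the median of filtered per-cluster fits of green signal normalised to red-channel RNA signal and control-cluster median Fmax.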

[3] = designed as: ON switch for flavin mononucleotide, no ligand
[4] = ligand present: flavin mononucleotide, designed as: ON switch for flavin mononucleotide
[5] = designed as: OFF switch for flavin mononucleotide, no ligand
[6] = ligand present: flavin mononucleotide, designed as: OFF switch for flavin mononucleotide
[7] = designed as: OFF switch for theophylline, no ligand
[8] = ligand present: theophylline, designed as: OFF switch for theophylline

## AAAAGGUCCGCUACAUGAGGAUCACCCAUGUAAAGGGUAAAUCAGGAUAUGGACGGGAGUCUUAACCAGAAGGGAUUACAGGUC
MS2 coat protein [1]; [3]
  apparent Kd: 31.6 nM
MS2 coat protein [1]; [4]
  apparent Kd: 25.1 nM

## AAAAUUGAAGGAUAUACAUGAGGAUCACCCAUGUGCAACAUAUUUGAAUGGCCUCACGGUAGAAGGUCAAAACG
MS2 coat protein [1]; [5]
  apparent Kd: 6.83 nM
MS2 coat protein [1]; [6]
  apparent Kd: 7.52 nM

## AACAAACAUGAGGAUCACCCAUGUGAGGAUAUCAAGUCCAUACCCUAAGAGGGAGUUUUGAGAAGGCACGUGUA
MS2 coat protein [1]; [5]
  apparent Kd: 11.2 nM
MS2 coat protein [1]; [6]
  apparent Kd: 15.1 nM

## AACGUCAACGUAAGGAUAUGCAGUAAGAGCGACAGGCAGAAGGUACAUGAGGAUCACCCAUGUUAACAGAACGG
MS2 coat protein [1]; [5]
  apparent Kd: 8.79 nM
MS2 coat protein [1]; [6]
  apparent Kd: 9.6 nM

## AAGAAAUUCUCACAUGAGGAUCACCCAUGUCCACACGACUAGAGAAGGGCCUUCUACGUGCACUGGCAGGAUAUCUAACCGGGA
MS2 coat protein [1]; [5]
  apparent Kd: 140 nM
MS2 coat protein [1]; [6]
  apparent Kd: 87.5 nM

## AAGCCACAUGAGGAUCACCCAUGUAAGGGUACCUGAGGAUAUCCGGCGGGACAGAAAGGAGGAGAAGGCAGAUCCA
MS2 coat protein [1]; [3]
  apparent Kd: 50.2 nM
MS2 coat protein [1]; [4]
  apparent Kd: 33 nM

## AAGUUACACAAGAAGGAGGGCGACUUUUUCACAUGAGGAUCACCCAUGUAUCCUCUUGGAGGAACCUAGGAUAUUGCUAAGCGU
MS2 coat protein [1]; [5]
  apparent Kd: 175 nM
MS2 coat protein [1]; [6]
  apparent Kd: 170 nM

## AAUCGCCUGGGUCGCAUCCUUGCUCCGGAUACCAGUCAAUAGUUGGACCCUUGGCAGCCGUAGACAUGAGGAUCACCCAUGUAUA
MS2 coat protein [1]; [7]
  apparent Kd: 53.8 nM
MS2 coat protein [1]; [8]
  apparent Kd: 109 nM

## AAUGUGUAAGGAUAUACCGUUCAGUCUCUCCACAAUCGAUGGUAGAAGGUACAUGAGGAUCACCCAUGUGAGGA
MS2 coat protein [1]; [5]
  apparent Kd: 14.9 nM
MS2 coat protein [1]; [6]
  apparent Kd: 15.2 nM

## ACAAACUCAGGAUAUAACGGUGGACACAUGAGGAUCACCCAUGUAAUCCGUGUGACUUAUUUAGAAGGGAGGCGAU
MS2 coat protein [1]; [5]
  apparent Kd: 8.35 nM
MS2 coat protein [1]; [6]
  apparent Kd: 8.34 nM

## ACACAUCCACAUGAGGAUCACCCAUGUAAACCGAAAUAGCACUAGGAUAUGGGACAAACAAUUCACCAGAAGGAGUAAAAGAAA
MS2 coat protein [1]; [3]
  apparent Kd: 52.7 nM
MS2 coat protein [1]; [4]
  apparent Kd: 23.8 nM

## ACAGAAAAUAGAGGAUAUACAAGAACAUGAGGAUCACCCAUGUAAUAACAAUAUGAUCGGUUCAAGAAGAAGGCUAAACAAAAU
MS2 coat protein [1]; [5]
  apparent Kd: 14.2 nM
MS2 coat protein [1]; [6]
  apparent Kd: 12.8 nM

## ACAGCAAACGUAGGAUAUGGGAGAACAUGAGGAUCACCCAUGUGGAAGUACGAGUUCGCUACAUACCAGAAGGACGAAAUCUAC
MS2 coat protein [1]; [3]
  apparent Kd: 156 nM
MS2 coat protein [1]; [4]
  apparent Kd: 35.8 nM

## ACCCUGUGAGGAUAUAUGCGGUUUGAACCAGAUCAGAAAUAAUAGAAGGCACAUGAGGAUCACCCAUGUUUCUC
MS2 coat protein [1]; [5]
  apparent Kd: 27.9 nM
MS2 coat protein [1]; [6]
  apparent Kd: 22.8 nM

## ACCGAUCGAGGAUAUACAGAACAAAAGAACAUGACGAAGAAACAUGAGGAUCACCCAUGUAGAAGGCGAAAAGA
MS2 coat protein [1]; [5]
  apparent Kd: 8.58 nM
MS2 coat protein [1]; [6]
  apparent Kd: 9.05 nM

## ACGAAUGUAGGAUAUACCAGUAGGAGAUGGGUAUCAGCACCACAUGAGGAUCACCCAUGUAGAAGGACACGUGA
MS2 coat protein [1]; [5]
  apparent Kd: 38.4 nM
MS2 coat protein [1]; [6]
  apparent Kd: 40.3 nM

## ACGGUUCGAGGAUAUGUCGGUAGUUACAUGAGGAUCACCCAUGUUGUGACAUCGUGGUGGACAGAAGGCGACAUCC
MS2 coat protein [1]; [5]
  apparent Kd: 201 nM
MS2 coat protein [1]; [6]
  apparent Kd: 119 nM

## ACUGCUGUAGGAUAUCAACGAAAUAACAUGAGGAUCACCCAUGUGGCAGUGAUCAGCAGUUGAGAAGGACAUGGCC
MS2 coat protein [1]; [5]
  apparent Kd: 10.9 nM
MS2 coat protein [1]; [6]
  apparent Kd: 11.3 nM

## ACUGCUUUAGCGGCCGCCACUACAUGGACACUUACACUUUCUUGUUACAUGAGGAUCACCCAUGUUAGGACCGGGCUUGUACGGA
MS2 coat protein [1]; designed as: OFF switch for tryptophan, no ligand
  apparent Kd: 62.1 nM
MS2 coat protein [1]; ligand present: tryptophan, designed as: OFF switch for tryptophan
  apparent Kd: 78.2 nM

## AGAACCCAAGAGGAUACCAGAACGACAAUCAAAUCUUUUUACAUGAGGAUCACCCAUGUUUUCCCUUGGCAGCCUCAUGCACGAC
MS2 coat protein [1]; [7]
  apparent Kd: 72.1 nM
MS2 coat protein [1]; [8]
  apparent Kd: 60.8 nM

## AGAGCACAUGAGGAUCACCCAUGUUAGGAUAUAAGUCUGGAUCUACCUGAGCCCGAUCUUAGAAGGAACGGUGU
MS2 coat protein [1]; [5]
  apparent Kd: 11 nM
MS2 coat protein [1]; [6]
  apparent Kd: 11.6 nM

## AGAUCCCUGGUGAGGAUAUGUGAGACAUUCCCAGGACAGAAGGCACAUGAGGAUCACCCAUGUGUUGGGUAAUU
MS2 coat protein [1]; [5]
  apparent Kd: 6.32 nM
MS2 coat protein [1]; [6]
  apparent Kd: 6.65 nM

## AGCACGAGCGCAGGAUAUGCAUAACCCGUAGCUGCAGAAGGGCGACAUGAGGAUCACCCAUGUAUAUCCAGAACUACAAUCUGA
MS2 coat protein [1]; [3]
  apparent Kd: 35.8 nM
MS2 coat protein [1]; [4]
  apparent Kd: 33 nM

## AGCAGAGCCUAGAAGGCAGUGCAGACCGCGCACUGAGGAUAUAGACUUUAAGAUUGUACAUGAGGAUCACCCAUGUUGAGUGGG
MS2 coat protein [1]; [5]
  apparent Kd: 563 nM
MS2 coat protein [1]; [6]
  apparent Kd: 450 nM

## AGCUUAAUUAUAGGAUAUGAGAGGACAUGAGGAUCACCCAUGUAGAUGUUUGCCACAUAGCCAGUUCAGAAGGAUAGAGCACCA
MS2 coat protein [1]; [5]
  apparent Kd: 24.9 nM
MS2 coat protein [1]; [6]
  apparent Kd: 19.4 nM

## AGGACAUGAGGAUCACCCAUGUGAUGACAUUUCCUAGAACCGAAGGAUAUGCAAACGGAACCCGCGCAGAAGGUCGCUAACCUU
MS2 coat protein [1]; [5]
  apparent Kd: 57.5 nM
MS2 coat protein [1]; [6]
  apparent Kd: 42.5 nM

## AGGACGUCAGGAUAUUCUAUGUGGCUCUAAUGGCCGACCAUGAAGAAGGGACAUGAGGAUCACCCAUGUGAGCU
MS2 coat protein [1]; [5]
  apparent Kd: 25.7 nM
MS2 coat protein [1]; [6]
  apparent Kd: 50.1 nM

## AGGGCACAUGAGGAUCACCCAUGUAAGGAUAUGGACUUUUUUGCUGUAGUAAUCAUCUCCAGAAGGUACGUCUU
MS2 coat protein [1]; [5]
  apparent Kd: 24.4 nM
MS2 coat protein [1]; [6]
  apparent Kd: 19.6 nM

## UUUUAACAUGAGGAUCACCCAUGUGAGGAUAUCGAAAUUUAUAUUUAUAUUAAUAUUUCGAGAAGGCACAUUUU
MS2 coat protein [2]; [5]
  apparent Kd: 195 nM
MS2 coat protein [2]; [6]
  apparent Kd: 191 nM

## UUUUAACAUGAGGAUCACCCAUGUGAGGAUAUCGAAAUUUAUAUUUAUAUUUAUAUAUCGAGAAGGCACAUUUU
MS2 coat protein [2]; [5]
  apparent Kd: 128 nM
MS2 coat protein [2]; [6]
  apparent Kd: 127 nM

## UUUUAACAUGAGGAUCACCCAUGUGAGGAUAUCGAAAUUUAUAUUUAUAUUUAUUAAACGAGAAGGCACAUUUU
MS2 coat protein [2]; [5]
  apparent Kd: 70.2 nM
MS2 coat protein [2]; [6]
  apparent Kd: 100 nM

## UUUUAACAUGAGGAUCACCCAUGUGAGGAUAUCGAAUUUUUUAUUAAUAUUAAUAAAACGAGAAGGCACAUUUU
MS2 coat protein [2]; [5]
  apparent Kd: 63.1 nM
MS2 coat protein [2]; [6]
  apparent Kd: 70.2 nM

## UUUUACCGAGGAUAUACAUUUUUUUUAUUAUCCUCAUUAUUACAUGAGGAUCACCCAUGUAGAAGGCGGAUUUU
MS2 coat protein [2]; [5]
  apparent Kd: 52.9 nM
MS2 coat protein [2]; [6]
  apparent Kd: 112 nM

## UUUUAUUAGUAAGGAUAUACUAGCGAUGAGCUUGUAGAAGGUACAGUCUUAUGUAUAACAUGUUAACAUGAGGAUCACCCAUGU
MS2 coat protein [2]; [3]
  apparent Kd: 38.6 nM
MS2 coat protein [2]; [4]
  apparent Kd: 22.4 nM

## UUUUCUACUGAGGAUAUUAUAUUACCCGACUGAUAAGAAGGCAGUACAUGAGGAUCACCCAUGUGGGUAGCCAU
MS2 coat protein [2]; [5]
  apparent Kd: 21.8 nM
MS2 coat protein [2]; [6]
  apparent Kd: 31 nM

## UUUUUACAUGAGGAUCACCCAUGUCAGGAUAUGCUUAUAUUUUAUUAUUUUAUUUUUUGCAGAAGGGACUAUUA
MS2 coat protein [2]; [5]
  apparent Kd: 91.8 nM
MS2 coat protein [2]; [6]
  apparent Kd: 68 nM

## UUUUUACUUGCAGGAUAUGGAGACAUGAGGAUCACCCAUGUAUGAUAAGCUAAAUUAUGCUGUGGCCAGAAGGGUAUUGUUCUU
MS2 coat protein [2]; [3]
  apparent Kd: 72 nM
MS2 coat protein [2]; [4]
  apparent Kd: 52.9 nM

## UUUUUUGUUGUGAGGAUAUCGUAGUUAUUUUGUUACGAGAAGGCACAUGAGGAUCACCCAUGUUUUUUGAUGUU
MS2 coat protein [2]; [5]
  apparent Kd: 23.8 nM
MS2 coat protein [2]; [6]
  apparent Kd: 82.6 nM

## UUUUUUGUUGUGAGGAUAUCGUAUUCUUUUUGUUACGAGAAGGCACAUGAGGAUCACCCAUGUUUCUUGAUGUU
MS2 coat protein [2]; [5]
  apparent Kd: 15.8 nM
MS2 coat protein [2]; [6]
  apparent Kd: 27.3 nM

## UUUUUUGUUGUGAGGAUAUCGUUGUUGUUGUGGAUCGAGAAGGCACAUGAGGAUCACCCAUGUUUGUUGUGGUU
MS2 coat protein [2]; [5]
  apparent Kd: 89.1 nM
MS2 coat protein [2]; [6]
  apparent Kd: 220 nM

## UUUUUUGUUGUGAGGAUAUCGUUUUUGUUUUGGAUCGAGAAGGCACAUGAGGAUCACCCAUGUUUGUUGUGGUU
MS2 coat protein [2]; [5]
  apparent Kd: 88.8 nM
MS2 coat protein [2]; [6]
  apparent Kd: 159 nM

## UUUUUUUAUAAGGAUAUGGGAGUCGAUAGACACCCAGAAGGUAUAACAUGAGGAUCACCCAUGUGUCCUUUUUU
MS2 coat protein [2]; [5]
  apparent Kd: 21.2 nM
MS2 coat protein [2]; [6]
  apparent Kd: 24.1 nM

## UUUUUUUUUAGAGGAUAUAUUGUGUGUUAUAUAAUAGAAGGCUAAACAAACAUGAGGAUCACCCAUGUUGUCCAUGUCGUCGGC
MS2 coat protein [2]; [3]
  apparent Kd: 15.3 nM
MS2 coat protein [2]; [4]
  apparent Kd: 20.7 nM

Source: the EternaBench riboswitch data
